The target in test [1] is T1, Amyloid-beta precursor protein (Homo sapiens, UniProt P05067). As to the kind of experiment: Inhibition of self-induced amyloid beta 40 (unknown origin) aggregation measured for 24 hrs by thioflavin T-based fluorescence spectroscopic analysis.
Test [2] deals with T1, Amyloid-beta precursor protein. As to the kind of experiment: Inhibition of self-induced amyloid beta 42 (unknown origin) aggregation measured for 24 hrs by thioflavin T-based fluorescence spectroscopic analysis.
For test [3] the target is unchanged. Briefly: Inhibition of nucleation-dependent amyloid beta 40 (unknown origin) aggregation at 1 to 25 uM measured for 24 hrs by thioflavin T-based fluorescence spectroscopic analysis. In outline: (§1)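 Aβ peptide at 5 μM incubated with test compound (1, 5 or 25 μM) in phosphate buffer pH 7.4 at 37 °C for 24 h; aggregation monitored by ThT fluorescence (excitation 440 nm, emission 490 nm). IC50 calculated from ThT signal; mean of triplicate readings from three independent experiments.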

For test [4] the target is unchanged. As to the kind of experiment: Inhibition of amyloid beta 42 (unknown origin) aggregation assessed as time at which fluorescence intensity reaches the midpoint between pre and post aggregation baseline growth phase at 25 uM measured for 24 hrs by thioflavin T-based fluorescence spectroscopic analysis. The method in brief:
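Aβ42 at 5 μM with compound at 25 μM in phosphate buffer pH 7.4, 37 °C, followed 24 h by ThT fluorescence (ex 440/em 490 nm). t50 taken as the time at which fluorescence reaches the midpoint between pre- and postaggregation baselines of the growth phase. Three independent experiments in triplicate.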

Test [5] has the same target. As to the kind of experiment: Inhibition of amyloid beta 40 (unknown origin) aggregation at 25 uM after 24 hrs by transmission electron microscopy. The method in brief:
(§2)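 Aβ40 or Aβ42 at 25 μM, alone or with 25 μM compound, incubated 24 h at 37 °C in phosphate buffer pH 7.4; fibril and aggregate morphology then imaged by transmission electron microscopy.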

Test [6] has the same target. Briefly: Inhibition of amyloid beta 42 (unknown origin) aggregation at 25 uM after 24 hrs by transmission electron microscopy. In outline: as §2
Test [7] shares this target. Briefly: Potency index, ratio of curcumin IC50 for amyloid beta 40 (unknown origin) aggregation to compound IC50 for amyloid beta 40 (unknown origin) aggregation.
Test [8] has the same target. Briefly: Induction of self-induced amyloid beta 40 (unknown origin) aggregation measured for 24 hrs by thioflavin T-based fluorescence spectroscopic analysis. The method in brief:
as §1

The target is the same in test [9]. As to the kind of experiment: Induction of self-induced amyloid beta 42 (unknown origin) aggregation measured for 24 hrs by thioflavin T-based fluorescence spectroscopic analysis. In outline: as §1
For test [10] the target is unchanged. Briefly: Potency index, ratio of curcumin IC50 for amyloid beta 42 (unknown origin) aggregation to compound IC50 for amyloid beta 42 (unknown origin) aggregation.

Activity calls are given as the source filed them. The rule behind the calls is not given here.

As usually defined, the IC50 is the point on the concentration scale where inhibition reaches its midpoint.

T1 sequence (P05067 whole entry): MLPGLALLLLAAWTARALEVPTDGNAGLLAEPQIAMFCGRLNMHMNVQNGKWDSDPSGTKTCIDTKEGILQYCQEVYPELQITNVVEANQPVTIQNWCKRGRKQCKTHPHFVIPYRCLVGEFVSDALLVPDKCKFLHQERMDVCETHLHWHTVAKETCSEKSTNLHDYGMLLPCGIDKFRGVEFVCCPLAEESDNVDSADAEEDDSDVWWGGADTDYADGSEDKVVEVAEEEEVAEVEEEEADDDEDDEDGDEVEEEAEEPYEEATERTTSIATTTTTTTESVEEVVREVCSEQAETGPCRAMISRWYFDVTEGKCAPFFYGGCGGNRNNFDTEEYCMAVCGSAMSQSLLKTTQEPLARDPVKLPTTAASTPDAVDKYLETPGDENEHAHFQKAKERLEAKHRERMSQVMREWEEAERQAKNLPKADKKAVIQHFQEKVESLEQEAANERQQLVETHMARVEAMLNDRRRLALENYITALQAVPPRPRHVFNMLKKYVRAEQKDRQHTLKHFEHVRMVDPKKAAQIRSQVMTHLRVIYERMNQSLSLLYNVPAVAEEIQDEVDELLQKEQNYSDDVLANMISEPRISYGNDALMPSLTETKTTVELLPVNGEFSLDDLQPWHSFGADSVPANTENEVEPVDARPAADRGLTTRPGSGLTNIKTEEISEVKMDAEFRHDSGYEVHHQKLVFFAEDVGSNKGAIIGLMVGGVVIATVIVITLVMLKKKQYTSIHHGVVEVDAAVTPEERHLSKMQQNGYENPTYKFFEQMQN

In the case of `Nc1nc(NCc2ccccc2)nc2ccccc12`, the results for the IC50 in test [1] and in [2] (read-out: IC50) were 2.2 µM and 8.4 µM, respectively.

For `Nc1nc(NCc2ccc(F)cc2)nc2ccccc12`, the IC50 in test [1] and in [2] (read-out: IC50) was greater than 25 µM in each case.

On to `Nc1nc(NCc2cccc(F)c2)c2ccccc2n1`, for which the IC50 is 2.8 µM in test [1] and greater than 25 µM in test [2] (read-out: IC50).

In the case of `Nc1nc(NCCc2ccccc2)nc2ccccc12`, the values for the IC50 in test [1] and in test [2] (read-out: IC50) were 14.9 µM and greater than 25 µM, respectively.

As for `Nc1nc(NCc2cccc(C(F)(F)F)c2)c2ccccc2n1`, the figures for the IC50 in test [1] and in [2] (read-out: IC50) were 3.5 µM and 21 µM, respectively.

Consider `Cc1ccc(CNc2nc(N)c3ccccc3n2)cc1`, for which the IC50 in test [1] is 13.1 µM; in [2] (read-out: IC50) it was 22.5 µM.

As for `O=S(=O)(O)c1cc(S(=O)(=O)O)c2c(/N=N/c3ccccc3)c(O)ccc2c1` [ORANGE G SODIUM], the IC50 in test [1] was 3 µM; in [2] (read-out: IC50), 8.7 µM.

Consider `Nc1nc(NCCc2ccccc2)c2ccccc2n1`, for which the IC50 in [1] is 7.8 µM; in [2] (read-out: IC50), greater than 25 µM.

Consider `COc1cccc(CNc2nc(N)c3ccccc3n2)c1`, for which the half-inhibitory concentration (IC50) in test [1] and in [2] (read-out: IC50) was greater than 25 µM in each case.

With `CCCNc1nc(N)nc2ccccc12`, the IC50 in test [1] is 14.9 µM; in test [2] it was “Not Active”.

As for `Nc1nc(NCC2CCCCC2)c2ccccc2n1`, the IC50 in [1] was 13.6 µM; in test [2] (read-out: IC50), greater than 25 µM.

With `CC(C)Nc1nc(N)c2ccccc2n1`, the concentration for half-maximal inhibition (IC50) in test [1] and in [2] (read-out: IC50) was greater than 25 µM throughout.

As to `COc1ccc(CNc2nc(N)c3ccccc3n2)cc1`, the concentration for half-maximal inhibition (IC50) in test [1] was 6.8 µM; in test [2] (read-out: IC50) it was greater than 25 µM.

For `Nc1nc(NCc2ccccc2)c2ccccc2n1`, the results for the half-inhibitory concentration (IC50) in test [1] and in test [2] (read-out: IC50) were 4.8 µM and greater than 25 µM, respectively.

Regarding `Nc1nc(NCc2ccc(Cl)cc2)nc2ccccc12`, the IC50 in test [1] turned out to be 0.93 µM; in test [2] (read-out: IC50) it was 8.1 µM.

As for `Cc1ccc(CNc2nc(N)nc3ccccc23)cc1`, the IC50 in test [1] is 3.9 µM; in [2] (read-out: IC50), greater than 25 µM.

For `Nc1nc(NCc2cccc(Cl)c2)nc2ccccc12`, the 50% inhibitory concentration (IC50) stood at 5.9 µM in test [1] and 13.4 µM in [2] (read-out: IC50).

For `Nc1nc(NCc2cccc(F)c2)nc2ccccc12`, the IC50 in test [1] is 11.3 µM; in [2] (read-out: IC50), 14.7 µM.

As to `Nc1nc(NCc2ccc(Br)cc2)c2ccccc2n1`, the IC50 came to 0.08 µM in test [1] and 14.8 µM in test [2] (read-out: IC50). Moreover, the inhibition entry in test [3], in test [5] and in test [6] was “Active” each time. For the same molecule, the TIME in [4] is 3.5 h. Besides, the Ratio IC50 in test [7] was determined as 18.

Take `COc1cccc(CNc2nc(N)nc3ccccc23)c1`: the IC50 in test [1] was 20.6 µM; in [2] it was “Not Active”.

Take `Cc1cccc(CNc2nc(N)c3ccccc3n2)c1`: the IC50 in [1] and in test [2] (read-out: IC50) was greater than 25 µM throughout.

For `Nc1nc(NCc2cccc(C(F)(F)F)c2)nc2ccccc12`, the IC50 in [1] turned out to be 12.5 µM; in test [2] (read-out: IC50), 13.8 µM.

In the case of `CC(C)Nc1nc(N)nc2ccccc12`, the values for the IC50 in [1] and in [2] were 10.2 µM and “Not Active”, respectively.

`Cc1cccc(CNc2nc(N)nc3ccccc23)c1`: the IC50 in test [1] was 3.6 µM; in test [2] (read-out: IC50) it was greater than 25 µM.

`Nc1nc(NCc2ccc(C(F)(F)F)cc2)nc2ccccc12`: the IC50 in test [1] amounted to 2.3 µM; in [2] (read-out: IC50), 5.3 µM.

On to `Nc1nc(NCc2ccc(Cl)cc2)c2ccccc2n1`, for which the concentration for half-maximal inhibition (IC50) in test [1] was 0.62 µM; in test [2] (read-out: IC50) it was greater than 25 µM. Moreover, the Ratio IC50 in test [7] worked out at 2.4.

Take `Nc1nc(NCc2ccc(C(F)(F)F)cc2)c2ccccc2n1`: the 50% inhibitory concentration (IC50) in test [1] was 1.9 µM; in test [2] (read-out: IC50) it was greater than 25 µM.

Consider `Nc1nc(NCc2ccc(F)cc2)c2ccccc2n1`, for which the IC50 in test [1] was 3.1 µM; in test [2] (read-out: IC50) it was greater than 25 µM.

With `CCCNc1nc(N)c2ccccc2n1`, the 50% inhibitory concentration (IC50) in test [1] and in test [2] (read-out: IC50) was greater than 25 µM throughout.

For the molecule `Nc1nc(N)c2ccccc2n1`, the result in [8] and in test [9] was Active.

With `Nc1nc(NCc2ccc(Br)cc2)nc2ccccc12`, the half-inhibitory concentration (IC50) in test [1] and in [2] (read-out: IC50) was 1.7 µM throughout. Also, the inhibition entry in [1] and in test [2] was “Dose-dependent effect” throughout. Besides, the inhibition entry in [4], in test [5] and in [6] was “Active” in each case. In addition, the Ratio IC50 in test [10] was 1.8.

Turning to `Nc1nc(NCC2CCCCC2)nc2ccccc12`, the IC50 in test [1] and in test [2] (read-out: IC50) was greater than 25 µM in each case.

`Nc1nc(NCc2cccc(Br)c2)nc2ccccc12`: the concentration for half-maximal inhibition (IC50) in [1] came out at 1.5 µM; in test [2] (read-out: IC50), 2.7 µM. Further, the inhibition result in test [1] and in test [2] was “Dose-dependent effect” each time. The TIME in test [4] turned out to be 6 h.

With `COc1ccc(CNc2nc(N)nc3ccccc23)cc1`, the results for the 50% inhibitory concentration (IC50) in test [1] and in [2] (read-out: IC50) were 1.1 µM and greater than 25 µM, respectively.

Regarding `Nc1nc(NCc2cccc(Cl)c2)c2ccccc2n1`, the IC50 was 1.9 µM in [1] and greater than 25 µM in [2] (read-out: IC50).

Turning to `Nc1nc(NCc2cccc(Br)c2)c2ccccc2n1`, the concentration for half-maximal inhibition (IC50) was determined as 0.58 µM in [1] and 22.3 µM in test [2] (read-out: IC50). Moreover, the inhibition result in test [3] was “Active”. In test [4], the TIME amounted to 2.6 h.

(Values after ChEMBL document CHEMBL3813621, “Structure-Activity Relationship Studies of Isomeric 2,4-Diaminoquinazolines on β-Amyloid Aggregation Kinetics” (ACS Med Chem Lett, 2016).)
